Screening results deposited in PubChem BioAssay by Sanford-Burnham Center for Chemical Genomics.
Apaf-1 act – activators of human Apaf-1 apoptosome | O14727 | activity change, negative = activation, % at 20 µM | hit rate 0.31% among 330,000 | AID 489031 | Apaf-1 apoptosome caspase-3 activation, DEVD-Rh110 fluorescence; hits give low values;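 active = activity change at or below -40% at 20 µM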
Target sequence (O14727 whole entry, looked up): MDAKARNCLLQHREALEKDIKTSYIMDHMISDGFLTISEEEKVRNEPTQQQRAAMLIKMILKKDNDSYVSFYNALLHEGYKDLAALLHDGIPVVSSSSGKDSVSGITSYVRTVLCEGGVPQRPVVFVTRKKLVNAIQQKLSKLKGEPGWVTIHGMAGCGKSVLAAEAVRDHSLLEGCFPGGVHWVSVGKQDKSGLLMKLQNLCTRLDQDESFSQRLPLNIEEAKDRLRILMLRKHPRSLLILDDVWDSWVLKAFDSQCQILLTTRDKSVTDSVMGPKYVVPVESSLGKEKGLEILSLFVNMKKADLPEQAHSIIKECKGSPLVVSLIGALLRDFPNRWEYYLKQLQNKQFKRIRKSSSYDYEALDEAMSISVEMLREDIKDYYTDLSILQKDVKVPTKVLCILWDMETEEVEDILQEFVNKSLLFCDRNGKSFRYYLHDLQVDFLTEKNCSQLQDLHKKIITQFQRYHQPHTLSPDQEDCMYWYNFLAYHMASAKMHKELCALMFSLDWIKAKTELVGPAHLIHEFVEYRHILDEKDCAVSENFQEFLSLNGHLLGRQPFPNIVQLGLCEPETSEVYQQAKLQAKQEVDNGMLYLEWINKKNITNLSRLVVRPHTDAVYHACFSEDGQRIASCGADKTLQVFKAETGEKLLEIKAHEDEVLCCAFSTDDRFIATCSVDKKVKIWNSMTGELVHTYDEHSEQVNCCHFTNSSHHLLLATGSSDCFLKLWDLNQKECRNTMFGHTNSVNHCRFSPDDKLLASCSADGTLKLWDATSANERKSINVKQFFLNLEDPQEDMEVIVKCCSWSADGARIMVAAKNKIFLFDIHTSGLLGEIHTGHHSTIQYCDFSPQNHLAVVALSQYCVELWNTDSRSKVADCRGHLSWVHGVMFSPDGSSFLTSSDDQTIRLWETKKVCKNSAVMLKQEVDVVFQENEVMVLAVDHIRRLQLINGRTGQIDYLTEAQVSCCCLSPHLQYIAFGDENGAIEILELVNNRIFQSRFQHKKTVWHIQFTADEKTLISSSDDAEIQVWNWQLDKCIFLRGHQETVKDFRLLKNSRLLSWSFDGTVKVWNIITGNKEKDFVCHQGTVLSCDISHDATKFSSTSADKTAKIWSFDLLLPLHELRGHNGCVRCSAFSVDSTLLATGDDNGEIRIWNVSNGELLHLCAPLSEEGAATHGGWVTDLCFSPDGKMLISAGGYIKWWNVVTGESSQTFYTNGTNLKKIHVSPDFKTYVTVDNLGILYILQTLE
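Assay system – biochemical Apaf-1 apoptosome reconstitution · Medium – 20 mM HEPES buffer, pH 7.5, containing CHAPS and BSA · Incubation – 30 min preincubation, 50 min reaction, room temperature · Measured by – Caspase-3-released Rh110 fluorescence, 540 nm emission, 480 nm excitation · Read-out – Caspase-3 cleavage activity downstream of Apaf-1 activation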
Rh110 interf act – interferes with Rh110 fluorescence, flagging false Apaf-1 activators | shares compounds with Apaf-1 act | Rh110 fluorescence interference, quenched caspase reaction, Ex480/Em540 | fluorescence interference (activity change), % at 20 µM, hits read low | 980 tested, under 10 active | AID 504616;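 active = mean activity change at or below -40% when tested at 20 µM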
Apaf-1 act conf2 – confirmation of human Apaf-1 activators | shares compounds with Apaf-1 act | hit rate 5% among 980 | reconstituted apoptosome caspase-3 activity, DEVD-Rh110 fluorescence; hits give low values | activity change, negative = activation, % at 20 µM;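 active = mean activity change at or below -40%, meaning activation of 40% or more, at 20 µM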
Apaf1 act interf – Apaf-1 activator counter-screen fluorescence artifact; fluorescence interference counterscreen, Apaf-1 activator assay; shares compounds with Apaf-1 act; EC50, µM; AID 588592; 55 tested, under 10 active; call rule not given here
Large screens that a line does not name were inactive (follow-up assays come after a bar, where shown). These entries were drawn from the full list.

Cc1ccc(/C=C2\SC(=S)N(CCC(=O)NNC(=O)c3ccc(O)cc3)C2=O)cc1	Apaf-1 act -63 | Rh110 interf act inactive | Apaf-1 act conf2 inactive
O=C(Cn1nnc(-c2ccccc2)n1)N/N=C/c1cc([N+](=O)[O-])ccc1O	Apaf-1 act -57 | Rh110 interf act inactive | Apaf-1 act conf2 inactive
CCOC(=O)c1[nH]c2ccc(OC)cc2c1NC(=O)c1nonc1C	Apaf-1 act -144 | Rh110 interf act inactive | Apaf-1 act conf2 inactive
O=C(Nc1cccc([N+](=O)[O-])c1)Nc1ccc2c(c1)OCCO2	Apaf-1 act -288 | Rh110 interf act inactive | Apaf-1 act conf2 inactive
CCN(CC(=O)NCc1cccs1)C(=O)CCCOc1ccc(C(C)(C)C)cc1	none
CC(NCc1ccc(OCc2ccc(Cl)cc2)cc1)C(O)c1ccccc1 (stereo not given)	none
CNC[C@H](CC1CCCCC1)NC[C@H](Cc1ccccc1)NCCC12CC3CC(CC(C3)C1)C2	none
CCOC(=O)c1cc(C(=O)c2cccs2)n2ccc(C(C)=O)cc12	none
Cc1ccc(F)cc1NC(=S)NCCc1ccccc1	Apaf-1 act -523 | Rh110 interf act inactive | Apaf-1 act conf2 inactive
Cc1sc2ncnc(N3CCC(C(=O)N(C)CC(=O)Nc4ccccc4Cl)CC3)c2c1C	none
CC[C@H](C)[C@@H]1NC(=O)[C@H]([C@@H](C)CC)NC(=O)[C@@H](CC(C)C)NC(=O)[C@H](Cc2ccccc2)NC(=O)[C@H](Cc2ccccc2)NC(=O)[C@@H]2CCCN2C(=O)[C@@H]2CCCN2C(=O)[C@H](C(C)C)NC(=O)[C@H](CC(C)C)NC1=O	none
CCCCCCSc1cc(-c2nc3ccc(C)cn3c2NCCCC)ccc1OC	none
CCOC(=O)C1CCN(C(=O)c2c(C)oc3c2C(=O)c2ccccc2C3=O)CC1	none
CC(C)=CCc1c(O)c(CC=C(C)C)c2c(c1O)C(=O)CC(c1ccc(O)cc1)O2 (stereo not given)	Apaf-1 act -150 | Rh110 interf act inactive | Apaf-1 act conf2 inactive
COc1ccnc(Oc2ccc(F)cc2)c1C#N	Apaf-1 act -47 | Rh110 interf act inactive | Apaf-1 act conf2 inactive
COc1ccc(C[C@H]2CN3C(=NC[C@@H]3Cc3ccccc3)N2C[C@H](C)NC(=O)CCC2CCCCC2)cc1	none
Fc1ccc(NC(=S)Nc2cccc3ccccc23)cc1	none
COC(=O)c1ccccc1-c1ccc(/C=C2\C(=O)N(c3ccccc3)N=C2c2ccccc2)o1	none | Apaf1 act interf inactive
COc1cccc(C(=O)NN2C(=S)N(c3ccccc3)C(=O)C2CC(N)=O)c1 (stereo not given)	Apaf-1 act -83 | Rh110 interf act inactive | Apaf-1 act conf2 inactive
COCCCNC(=O)c1ccc2c3c(onc13)-c1ccccc1C2=O	none
CCOC(=O)c1ccc(-n2[nH]c(-c3ccccc3)cc2=O)cc1	none
Cc1ccc(OCCNC(=O)CCNS(=O)(=O)c2ccc(C)cc2)cc1	Apaf-1 act -605.3 | Rh110 interf act inactive | Apaf-1 act conf2 inactive
COc1ccc2[nH]c3c4c(ccc3c2c1)C(=O)C=CC4=O	none
O=C(Nc1ccc2nsnc2c1)N1CCCCC1	none
COc1ccc(CN2CC(C(=O)NCc3cccc(OC)c3)CC2=O)cc1 (stereo not given)	none
COc1ccc(-c2oc3ccc(-c4cc(OC)c(OC)c(OC)c4)cc3c2-c2ccc(OC)cc2)cc1	Apaf-1 act -211 | Rh110 interf act inactive | Apaf-1 act conf2 inactive
Cc1ccc(NC(=O)CN(C)C(=O)c2ccc3[nH]c4c(c3c2)CC(C)CC4)cc1 (stereo not given)	none
O=C(Cn1cc2c(n1)CCCC2)NCCCN1CCCC1	none
NCCN1CCN(S(=O)(=O)c2ccc([N+](=O)[O-])cc2)C=C1c1ccc(Cl)cc1	none
CCNC1=C(Cl)C(=O)c2ccccc2C1=O	none
CCc1ccc(OCCNc2cc(N3CCNC(C)C3)ccc2[N+](=O)[O-])cc1 (stereo not given)	none
Nc1nc(SCC(=O)Nc2cc(-c3ccccc3)nn2-c2ccccc2)n[nH]1	Apaf-1 act -41 | Rh110 interf act inactive | Apaf-1 act conf2 inactive
COc1cc([N+](=O)[O-])c2ncsc2c1	Apaf-1 act -59 | Rh110 interf act inactive | Apaf-1 act conf2 inactive
COC(=O)C1=C(C)N(Cc2ccccc2)C(=NCCc2c[nH]c3ccccc23)N[C@H]1c1cccc(C(F)(F)F)c1	none
CCN(CC(=O)Nc1cc(S(=O)(=O)N2CCOCC2)ccc1Cl)Cc1ccccc1	none
Cc1nn2c(-c3ccncc3)nnc2c2ccccc12	none
Oc1cc(NCCc2cccnc2)cc2cccnc12	none
CCN(CC)CCOC(=O)c1ccc(NC(=O)CCCN2C(=O)S/C(=C/c3ccc(OC)cc3)C2=S)cc1	none
O=S(=O)(Nc1cccc(-c2nc3cccnc3s2)c1)c1ccc2c(c1)OCCO2	Apaf-1 act -104 | Rh110 interf act inactive | Apaf-1 act conf2 inactive
CCCCCc1cc(=O)oc2c(C(CCN3CCCCC3)c3ccc4c(c3)OCO4)c(OC)cc(OC)c12 (stereo not given)	none
COc1ccc(Br)cc1C1CC(=O)N2CN(C)CSC2=C1C#N (stereo not given)	none
C#CCOCCOCCOCCNc1nc(N2CCN(C(=O)CCCCCCCCCCNC(=O)[C@H](CCC(=O)O)n3cc(CCCCCN)nn3)CC2)nc(N2CCN(C(=O)CCCCCCCCCCNC(=O)[C@@H]([C@H](C)O)n3cc(C)nn3)CC2)n1	none
Cc1c(NC(=O)CSc2ccc3c(c2)OCCO3)c(=O)n(-c2ccccc2)n1C	Apaf-1 act -46 | Rh110 interf act inactive | Apaf-1 act conf2 inactive
CCCCCn1c(N2CCC(Cc3ccccc3)CC2)nc2c1c(=O)[nH]c(=O)n2C	none
Nc1ccc2nc3c(c(Cl)c2c1)CCCC3	none
Cc1cc(C)c(S(=O)(=O)NCc2ccc3c(c2)cc(C)n3C)c(C)c1	none
CCC(Cc1ccccc1)NC(=O)CCn1cccc1 (stereo not given)	Apaf-1 act -220 | Rh110 interf act inactive | Apaf-1 act conf2 inactive
CC1CCN(C2=C(NS(=O)(=O)c3ccccc3)C(=O)c3ccccc3C2=O)CC1	none
O=C(NCC1CCCO1)c1ccc(Br)s1 (stereo not given)	Apaf-1 act -522 | Rh110 interf act inactive | Apaf-1 act conf2 inactive
O=C(COc1ccccc1[N+](=O)[O-])N/N=C/c1ccncc1	Apaf-1 act -53.1 | Rh110 interf act inactive | Apaf-1 act conf2 inactive
CCOC(=O)c1[nH]c(=O)c2ccccc2c1O	none
O=C(Cc1cc(=O)[nH][nH]1)N/N=C/C(Cl)=C/c1ccccc1	none
CCN(CC)C(=O)C1CCCN(C(=O)Nc2ccc3nsnc3c2)C1 (stereo not given)	none
COC(=O)CCC(=O)OC1(C)C(=O)C2=CN(CCc3ccccn3)C(c3ccc(OC)cc3)=CC2=C(Br)C1=O (stereo not given)	none
N#Cc1ccc(C23CC4(C2)[C@H](CN(CC2CCCCC2)[C@@H]4c2ccccc2)C3c2ccc(C(F)(F)F)cc2)cc1 (stereo not given in full)	none
CCC(C)N(C(=O)COC(=O)c1cc([N+](=O)[O-])ccc1N1CCOCC1)C1CCS(=O)(=O)C1 (stereo not given)	none
O=C(C[C@H]1C[C@H](C(=O)N2CCOCC2)[C@@]2(CCC3CCCC3)c3[nH]c4cc(-c5ccco5)ccc4c3CCN2C1=O)NCCCn1ccnc1	none
CC1=NN(c2ccccc2)C(=O)/C1=C/c1ccc(-c2ccc(C)c(C(=O)O)c2)o1	none
CN(C)c1ccc(C(=S)N2CCCCC2)cc1	Apaf-1 act -335 | Rh110 interf act inactive | Apaf-1 act conf2 inactive
Cc1c(C(=O)OCC(=O)Nc2c(C)n(C)n(-c3ccccc3)c2=O)cccc1[N+](=O)[O-]	Apaf-1 act -93 | Rh110 interf act inactive | Apaf-1 act conf2 inactive
Nc1c(N2CCCC2)cc(Cl)c2nonc12	none
CC(C)[n+]1ccn(C2=C([O-])c3ccccc3C(=O)/C2=N\S(=O)(=O)c2ccccc2)c1	none
Cc1ccc(C)c(NC(=S)NC(NC(=O)OCc2ccccc2)C(Cl)(Cl)Cl)c1 (stereo not given)	Apaf-1 act -41 | Rh110 interf act inactive | Apaf-1 act conf2 inactive
